Reference: ChEMBL document CHEMBL5653622 (Oncotarget, 2016)
The source made the active and inactive calls. No cut-off for these calls is given here.

Legend:
[1] = biological target: Ribosomal protein S6 kinase beta-1 (Homo sapiens) (UniProt P23443); test: Inhibition of human S6K1 assessed as remaining activity at 10 uM in presence of ATP by radiometric kinase assay relative to control
[2] = AUC (0 to t) in BALB/C mouse spleen at 10 mg/kg, po by LC/MS-MS analysis; type: ADME, organism-based
[3] = AUC (0 to infinity) in BALB/C mouse spleen at 10 mg/kg, po by LC/MS-MS analysis; type: ADME, organism-based
[4] = biological target: Serine/threonine-protein kinase BRSK2 (Homo sapiens) (UniProt Q8IWQ3); test: Inhibition of human BRSK2 assessed as remaining activity at 10 uM in presence of ATP by radiometric kinase assay relative to control
[5] = biological target: Tyrosine-protein kinase SYK (Homo sapiens) (UniProt P43405); test: Inhibition of human SYK assessed as remaining activity at 10 uM in presence of ATP by radiometric kinase assay relative to control
[6] = biological target: Mitogen-activated protein kinase 3 (Homo sapiens) (UniProt P27361); test: Inhibition of human ERK1 assessed as remaining activity at 10 uM in presence of ATP by radiometric kinase assay relative to control
HT-29 = test: Induction of apoptosis in human HT-29 cells assessed as phosphorylation of H2AX on S139 in presence of gemcitabine by Western blotting analysis; type: functional, cell-based
[7] = biological target: Dual specificity mitogen-activated protein kinase kinase 2 (Homo sapiens) (UniProt P36507); test: Inhibition of human MKK2 assessed as remaining activity at 10 uM in presence of ATP by radiometric kinase assay relative to control
[8] = biological target: Mitogen-activated protein kinase kinase kinase 5 (Homo sapiens) (UniProt Q99683); test: Inhibition of human ASK1 assessed as remaining activity at 10 uM in presence of ATP by radiometric kinase assay relative to control
[9] = Cmax in BALB/C mouse plasma at 10 mg/kg, iv by LC/MS-MS analysis; type: ADME, organism-based
Outline: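 Female BALB/c mice received a single 10mg/kg bolus i.v. or p.o. Plasma (and spleen homogenate) extracted with methanol containing internal standards. Concentrations were measured by LC/MS-MS and PK parameters calculated with modelling software.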

[10] = biological target: Insulin receptor (Homo sapiens) (UniProt P06213); test: Inhibition of human IR assessed as remaining activity at 10 uM in presence of ATP by radiometric kinase assay relative to control
[11] = biological target: Tyrosine-protein kinase ZAP-70 (Homo sapiens) (UniProt P43403); test: Inhibition of human ZAP70 assessed as remaining activity at 10 uM in presence of ATP by radiometric kinase assay relative to control
[12] = biological target: Tyrosine-protein kinase CSK (Homo sapiens) (UniProt P41240); test: Inhibition of human CSK assessed as remaining activity at 10 uM in presence of ATP by radiometric kinase assay relative to control
[13] = biological target: Phosphorylase b kinase gamma catalytic chain, skeletal muscle/heart isoform (Homo sapiens, UniProt Q16816); test: Inhibition of PHKG1 (unknown origin) by FRET based Z-LYTE kinase assay
[14] = Toxicity in CRTac:Ncr-Fox1 mouse xenografted with human Calu-6 cells assessed as body weight at 150 mg/kg, po administered for 3 days in presence of gemcitabine relative to control; type: organism-based; conditions: in vivo, 72 h, time 3 day
[15] = biological target: Fibroblast growth factor receptor 1 (Homo sapiens) (UniProt P11362); test: Inhibition of human FGF-R1 assessed as remaining activity at 10 uM in presence of ATP by radiometric kinase assay relative to control
Homo sapiens = organism: Homo sapiens; test: Inhibition of human AMPK assessed as remaining activity at 10 uM in presence of ATP by radiometric kinase assay relative to control
[16] = biological target: Serine/threonine-protein kinase tousled-like 1 (Homo sapiens) (UniProt Q9UKI8); test: Inhibition of human TLK1 assessed as remaining activity at 10 uM in presence of ATP by radiometric kinase assay relative to control
[17] = biological target: Serine/threonine-protein kinase pim-3 (Homo sapiens) (UniProt Q86V86); test: Inhibition of human PIM3 assessed as remaining activity at 10 uM in presence of ATP by radiometric kinase assay relative to control
[18] = Half life in BALB/C mouse spleen at 10 mg/kg, iv by LC/MS-MS analysis; type: ADME, organism-based
Outline: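 Female BALB/c mice received a single bolus of 10mg/kg, either i.v. or p.o. The oral vehicle was DPTW (10% DMSO, 20% PEG400, 5% Tween 80, 65% water). Plasma and spleen homogenates were extracted with methanol containing internal standards. Drug levels were measured by LC/MS-MS, and pharmacokinetic parameters were calculated from the concentration-time profiles.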

[19] = biological target: Ribosomal protein S6 kinase alpha-5 (Homo sapiens) (UniProt O75582); test: Inhibition of human MSK1 assessed as remaining activity at 10 uM in presence of ATP by radiometric kinase assay relative to control
[20] = biological target: Mitogen-activated protein kinase 14 (Homo sapiens) (UniProt Q16539); test: Inhibition of human p38a MAPK assessed as remaining activity at 10 uM in presence of ATP by radiometric kinase assay relative to control
[21] = biological target: Homeodomain-interacting protein kinase 1 (Homo sapiens) (UniProt Q86Z02); test: Inhibition of human HIPK1 assessed as remaining activity at 10 uM in presence of ATP by radiometric kinase assay relative to control
[22] = biological target: Tyrosine-protein kinase JAK2 (Homo sapiens) (UniProt O60674); test: Inhibition of human JAK2 assessed as remaining activity at 10 uM in presence of ATP by radiometric kinase assay relative to control
[23] = biological target: Serine/threonine-protein kinase PLK1 (Homo sapiens) (UniProt P53350); test: Inhibition of human PLK1 assessed as remaining activity at 10 uM in presence of ATP by radiometric kinase assay relative to control
[24] = biological target: MAP/microtubule affinity-regulating kinase 3 (Homo sapiens, UniProt P27448); test: Inhibition of human MARK3 by FRET based Z-LYTE kinase assay
[25] = biological target: Receptor-interacting serine/threonine-protein kinase 2 (Homo sapiens) (UniProt O43353); test: Inhibition of human RIPK2 assessed as remaining activity at 10 uM in presence of ATP by radiometric kinase assay relative to control
[26] = biological target: Dual specificity protein kinase CLK2 (Homo sapiens, UniProt P49760); test: Inhibition of human CLK2 by FRET based Z-LYTE kinase assay
[27] = biological target: Ephrin type-A receptor 4 (Homo sapiens) (UniProt P54764); test: Inhibition of human EPH-A4 assessed as remaining activity at 10 uM in presence of ATP by radiometric kinase assay relative to control
[28] = biological target: Serine/threonine-protein kinase 26 (Homo sapiens) (UniProt Q9P289); test: Inhibition of human MST4 assessed as remaining activity at 10 uM in presence of ATP by radiometric kinase assay relative to control
Serine/threonine-protein kinase 26 (Homo sapiens), sequence (Q9P289 2-416 limits assumed): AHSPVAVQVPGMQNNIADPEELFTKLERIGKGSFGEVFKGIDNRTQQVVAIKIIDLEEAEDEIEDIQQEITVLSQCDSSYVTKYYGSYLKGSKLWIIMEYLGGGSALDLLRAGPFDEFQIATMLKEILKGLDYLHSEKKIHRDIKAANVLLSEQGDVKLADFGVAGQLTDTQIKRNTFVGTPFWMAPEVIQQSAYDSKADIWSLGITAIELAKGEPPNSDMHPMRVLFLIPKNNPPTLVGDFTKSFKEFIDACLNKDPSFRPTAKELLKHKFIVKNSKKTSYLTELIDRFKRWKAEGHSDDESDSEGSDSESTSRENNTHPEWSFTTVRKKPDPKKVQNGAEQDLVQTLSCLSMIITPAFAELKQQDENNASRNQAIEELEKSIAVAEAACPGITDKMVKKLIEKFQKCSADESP

Tyrosine-protein kinase JAK2 (Homo sapiens), sequence (O60674 whole entry): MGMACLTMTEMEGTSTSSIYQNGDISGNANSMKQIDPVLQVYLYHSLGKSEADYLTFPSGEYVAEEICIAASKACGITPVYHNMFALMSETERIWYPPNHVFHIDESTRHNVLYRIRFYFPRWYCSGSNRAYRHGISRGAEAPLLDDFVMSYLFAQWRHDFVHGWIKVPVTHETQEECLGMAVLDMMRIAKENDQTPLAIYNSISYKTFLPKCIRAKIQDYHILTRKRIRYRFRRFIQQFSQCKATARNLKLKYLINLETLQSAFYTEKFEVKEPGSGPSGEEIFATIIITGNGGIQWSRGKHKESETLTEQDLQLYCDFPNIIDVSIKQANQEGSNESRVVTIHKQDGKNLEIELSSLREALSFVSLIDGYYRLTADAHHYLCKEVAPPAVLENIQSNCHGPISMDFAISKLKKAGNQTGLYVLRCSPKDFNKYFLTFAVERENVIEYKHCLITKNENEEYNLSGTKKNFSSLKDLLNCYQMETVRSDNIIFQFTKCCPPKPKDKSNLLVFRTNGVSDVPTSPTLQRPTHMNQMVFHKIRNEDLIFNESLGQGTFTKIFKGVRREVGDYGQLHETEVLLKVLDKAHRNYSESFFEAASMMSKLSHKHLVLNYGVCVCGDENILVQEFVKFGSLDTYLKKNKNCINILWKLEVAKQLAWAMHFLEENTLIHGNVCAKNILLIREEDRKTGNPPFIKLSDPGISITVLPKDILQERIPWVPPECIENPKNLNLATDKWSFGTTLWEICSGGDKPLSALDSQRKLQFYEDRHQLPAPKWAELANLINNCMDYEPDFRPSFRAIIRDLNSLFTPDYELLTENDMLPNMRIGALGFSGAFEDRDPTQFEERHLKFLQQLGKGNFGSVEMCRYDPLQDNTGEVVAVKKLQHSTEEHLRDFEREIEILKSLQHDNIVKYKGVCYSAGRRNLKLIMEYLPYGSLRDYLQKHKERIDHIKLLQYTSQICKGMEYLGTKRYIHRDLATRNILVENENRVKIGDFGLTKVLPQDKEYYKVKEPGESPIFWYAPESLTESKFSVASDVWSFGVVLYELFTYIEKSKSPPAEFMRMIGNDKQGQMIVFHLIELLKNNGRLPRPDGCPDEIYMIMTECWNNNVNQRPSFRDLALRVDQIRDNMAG
Phosphorylase b kinase gamma catalytic chain, skeletal muscle/heart isoform, sequence (Q16816 whole entry, canonical isoform): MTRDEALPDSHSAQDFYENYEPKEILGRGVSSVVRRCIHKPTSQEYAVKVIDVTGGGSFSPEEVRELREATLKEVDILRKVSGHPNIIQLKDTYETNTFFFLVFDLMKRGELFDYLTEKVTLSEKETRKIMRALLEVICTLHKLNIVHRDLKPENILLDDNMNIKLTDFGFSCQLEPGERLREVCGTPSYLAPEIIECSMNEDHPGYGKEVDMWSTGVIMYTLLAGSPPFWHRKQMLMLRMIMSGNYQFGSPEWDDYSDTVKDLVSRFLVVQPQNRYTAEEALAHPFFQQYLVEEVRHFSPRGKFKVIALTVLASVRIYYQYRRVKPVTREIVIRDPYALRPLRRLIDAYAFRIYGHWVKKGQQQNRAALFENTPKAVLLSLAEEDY
Receptor-interacting serine/threonine-protein kinase 2 (Homo sapiens), sequence (O43353 whole entry): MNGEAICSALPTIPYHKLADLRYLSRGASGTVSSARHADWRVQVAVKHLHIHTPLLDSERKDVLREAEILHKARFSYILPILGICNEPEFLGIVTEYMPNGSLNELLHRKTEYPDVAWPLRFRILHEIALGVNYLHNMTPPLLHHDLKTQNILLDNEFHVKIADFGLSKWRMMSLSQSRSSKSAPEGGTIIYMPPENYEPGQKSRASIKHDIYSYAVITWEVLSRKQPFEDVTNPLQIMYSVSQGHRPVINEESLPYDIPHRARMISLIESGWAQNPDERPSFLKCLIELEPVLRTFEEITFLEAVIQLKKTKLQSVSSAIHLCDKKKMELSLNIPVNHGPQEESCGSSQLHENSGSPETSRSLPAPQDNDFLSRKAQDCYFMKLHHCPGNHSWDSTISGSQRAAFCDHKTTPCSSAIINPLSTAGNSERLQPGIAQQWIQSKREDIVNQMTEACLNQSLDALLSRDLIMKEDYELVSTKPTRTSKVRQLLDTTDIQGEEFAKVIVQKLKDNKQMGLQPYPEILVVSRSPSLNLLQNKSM
Ribosomal protein S6 kinase beta-1 (Homo sapiens), sequence (P23443 whole entry, looked up): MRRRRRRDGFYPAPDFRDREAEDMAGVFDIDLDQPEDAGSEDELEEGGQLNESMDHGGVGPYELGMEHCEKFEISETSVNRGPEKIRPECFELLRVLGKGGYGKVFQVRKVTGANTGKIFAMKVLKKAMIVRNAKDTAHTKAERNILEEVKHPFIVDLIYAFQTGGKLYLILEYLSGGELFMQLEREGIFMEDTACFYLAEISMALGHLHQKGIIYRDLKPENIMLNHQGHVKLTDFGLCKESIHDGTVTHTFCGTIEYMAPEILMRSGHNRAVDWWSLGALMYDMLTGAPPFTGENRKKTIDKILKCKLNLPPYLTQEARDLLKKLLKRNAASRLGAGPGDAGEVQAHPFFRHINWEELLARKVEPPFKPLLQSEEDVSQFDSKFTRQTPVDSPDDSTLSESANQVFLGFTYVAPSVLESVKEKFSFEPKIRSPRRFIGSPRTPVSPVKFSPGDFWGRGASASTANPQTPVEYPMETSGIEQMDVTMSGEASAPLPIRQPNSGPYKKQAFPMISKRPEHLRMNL
Mitogen-activated protein kinase 3 (Homo sapiens), sequence (P27361 whole entry): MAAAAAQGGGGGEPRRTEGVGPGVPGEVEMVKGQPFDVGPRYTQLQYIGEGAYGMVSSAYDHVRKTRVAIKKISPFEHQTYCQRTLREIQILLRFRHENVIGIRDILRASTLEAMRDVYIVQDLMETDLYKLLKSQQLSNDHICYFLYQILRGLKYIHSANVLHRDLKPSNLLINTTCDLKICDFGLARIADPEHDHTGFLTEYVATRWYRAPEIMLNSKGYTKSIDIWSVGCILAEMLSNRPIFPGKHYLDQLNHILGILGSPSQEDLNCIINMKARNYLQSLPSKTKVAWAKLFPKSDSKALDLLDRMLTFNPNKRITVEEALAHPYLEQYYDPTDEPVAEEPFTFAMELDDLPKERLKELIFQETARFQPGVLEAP
Mitogen-activated protein kinase kinase kinase 5 (Homo sapiens), sequence (Q99683 whole entry): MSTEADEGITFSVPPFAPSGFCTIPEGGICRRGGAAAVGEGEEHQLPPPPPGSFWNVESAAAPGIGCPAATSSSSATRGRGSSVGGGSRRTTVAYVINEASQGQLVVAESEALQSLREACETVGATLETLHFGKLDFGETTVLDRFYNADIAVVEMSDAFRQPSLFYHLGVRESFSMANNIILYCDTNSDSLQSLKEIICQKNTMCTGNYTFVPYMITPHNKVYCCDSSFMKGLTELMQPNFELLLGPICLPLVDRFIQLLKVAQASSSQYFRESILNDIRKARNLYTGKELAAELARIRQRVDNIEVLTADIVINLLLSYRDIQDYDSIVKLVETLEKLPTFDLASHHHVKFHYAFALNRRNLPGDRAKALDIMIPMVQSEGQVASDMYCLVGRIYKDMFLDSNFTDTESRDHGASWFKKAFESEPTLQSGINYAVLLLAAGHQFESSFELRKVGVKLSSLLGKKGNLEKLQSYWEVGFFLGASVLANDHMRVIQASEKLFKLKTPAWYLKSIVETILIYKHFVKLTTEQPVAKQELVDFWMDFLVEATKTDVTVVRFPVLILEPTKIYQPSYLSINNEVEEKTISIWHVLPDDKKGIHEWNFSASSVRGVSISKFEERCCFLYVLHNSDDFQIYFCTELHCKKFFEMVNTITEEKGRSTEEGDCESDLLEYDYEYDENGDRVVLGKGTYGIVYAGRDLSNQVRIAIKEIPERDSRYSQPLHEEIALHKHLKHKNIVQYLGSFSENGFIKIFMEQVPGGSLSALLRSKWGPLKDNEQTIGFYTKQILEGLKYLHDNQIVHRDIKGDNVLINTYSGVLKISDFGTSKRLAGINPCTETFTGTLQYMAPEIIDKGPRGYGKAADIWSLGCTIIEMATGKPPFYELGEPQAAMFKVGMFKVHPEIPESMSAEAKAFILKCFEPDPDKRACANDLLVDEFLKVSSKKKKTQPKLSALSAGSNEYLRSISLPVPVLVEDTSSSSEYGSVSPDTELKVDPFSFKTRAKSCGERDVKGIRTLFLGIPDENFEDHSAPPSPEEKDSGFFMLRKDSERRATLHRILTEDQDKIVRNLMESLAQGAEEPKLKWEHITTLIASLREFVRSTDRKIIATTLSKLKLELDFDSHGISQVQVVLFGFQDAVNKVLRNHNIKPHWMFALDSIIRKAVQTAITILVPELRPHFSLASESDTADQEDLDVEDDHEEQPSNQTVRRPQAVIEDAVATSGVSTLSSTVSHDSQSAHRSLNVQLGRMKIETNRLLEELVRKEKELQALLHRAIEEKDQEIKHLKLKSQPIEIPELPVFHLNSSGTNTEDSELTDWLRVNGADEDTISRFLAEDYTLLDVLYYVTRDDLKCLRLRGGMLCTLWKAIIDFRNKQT

Activity [1]: 52%
AUC(0-t) [2]: 222 µM·h
AUC(0-inf) [3]: 223 µM·h
Activity [4]: 35%
Activity [5]: 84%
Activity [6]: 75%
Activity [7]: 61%
Activity [8]: 80%
Cmax [9]: 4 µM
Activity [10]: 102%
Activity [11]: 93%
Activity [12]: 82%
IC50 [13]: 3.47 µM
Activity [15]: 33%
Activity (Homo sapiens): 32%
Activity [16]: 59%
Activity [17]: 36%
half-life [18]: 166 min
Activity [19]: 30%
Activity [20]: 120%
Activity [21]: 77%
Activity [22]: 37%
Activity [23]: 103%
IC50 [24]: 698 nM
Activity [25]: 101%
IC50 [26]: 1370 nM
Activity [27]: 71%
Activity [28]: 44%
SMILES: N#Cc1cnc(Nc2cc(NC[C@H]3CNCCO3)c(C(F)(F)F)cn2)cn1 [SRA-737]
Activity (HT-29): Active
Activity [14]: 98%
